Experimental data reported in ChEMBL document CHEMBL4043073, “Boronic Acid Modifications Enhance the Anti-Influenza A Virus Activities of Novel Quindoline Derivatives” (J Med Chem, 2017).

Assays:
[1] = (§1) Antiviral activity against Influenza A virus (A/California/04/2009(H1N1)) infected in MDCK cells assessed as reduction in viral HA titer by measuring reduction in chicken RBC […] after 24 hrs by hemagglutination test; assay type: functional, cell-based
Summary of the method: (§2)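 MDCK cells infected at MOI 3.0 (single-cycle) with PR8, Cal09 or swine H3N2 Minnesota, then treated with compound for 24 h. Supernatant HA titers were read by 2-fold serial dilution with an equal volume of 1% chicken RBCs, 60 min at 4 °C. Expressed as percent of untreated-cell HA titer; IC50 derived; n = 4.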

[2] = system: Influenza A virus (A/California/04/2009(H1N1)); test: as §1; assay type: functional, cell-based; summary of the method: as §2
Canis lupus familiaris [3] = species: Canis lupus familiaris; test: Inhibition of MAPK signaling-mediated nuclear import of viral RNP in MDCK cells infected with Influenza A virus (A/Puerto Rico/8/34(H1N1)) assessed as p38 phosphorylation at 10 uM preincubated with virus for 1 hr followed by viral infection after 4 hrs by Western blot method relative to control (reference value: 5.1); assay type: cell-based
Summary of the method: (§3)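 PR8 (MOI 1.0) pretreated with compound 1 h at 37 °C, then MDCK cells were kept in infecting medium with 5 or 10 μM for 4 h; ribavirin 50 μg/mL as comparator. Lysates were immunoblotted for phospho-ERK1/2, p38, NF-κB or Akt, with β-actin/GAPDH loading controls and AP/NBT-BCIP detection. Densitometry was normalised to uninfected cells (= 1.0); n = 3.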

Canis lupus familiaris [4] = species: Canis lupus familiaris; test: Inhibition of NFkappaB activation-mediated viral RNA synthesis in MDCK cells infected with Influenza A virus (A/Puerto Rico/8/34(H1N1)) assessed as NF-kB phosphorylation level at 5 uM preincubated with virus for 1 hr followed by viral infection measured after 4 hrs by Western blot method relative to control (reference value: 1.8); assay type: cell-based; summary of the method: as §3
Influenza A virus = test: Antiviral activity against Influenza A virus (A/Puerto Rico/8/34(H1N1)) infected in Kunming mouse assessed as survival rate at 10 mg/kg/day, po qd for 7 days measured on day 14 post infection (reference value: 30%); assay type: functional; details: A/Puerto Rico/8/1934(H1N1)
[5] = Drug uptake in human A549 cell membranes at 20 uM after 4 hrs by DAPI staining based confocal microscopic analysis; assay type: ADME; details: a549, 4 h
Summary of the method: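 A549 cells incubated with 20 μM compound 4 h at 37 °C, then fixed and DAPI-stained. Compound intrinsic fluorescence located by confocal microscopy.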

Compound: O=C(Nc1ccccc1Nc1c2ccccc2nc2c1[nH]c1ccccc12)c1cccc(B(O)O)c1
- IC50 [1]: 4.3 µM
- Activity [2]: Dose-dependent effect
- fold change (FC) (Canis lupus familiaris [3]): 2.5
- fold change (FC) (Canis lupus familiaris [4]): 0.9
- survival at 10 mg/kg/day (Influenza A virus): 90%
- Drug uptake [5]: Active
